This is an account of results in ChEMBL document CHEMBL5154713, “Illuminating a Dark Kinase: Structure-Guided Design, Synthesis, and Evaluation of a Potent Nek1 Inhibitor and Its Effects on the Embryonic Zebrafish Pronephros” (J Med Chem, 2022).

Test [1] concerns the target T1, Serine/threonine-protein kinase Nek1 (Homo sapiens, UniProt Q96PY6).
T1 sequence (Q96PY6 whole entry): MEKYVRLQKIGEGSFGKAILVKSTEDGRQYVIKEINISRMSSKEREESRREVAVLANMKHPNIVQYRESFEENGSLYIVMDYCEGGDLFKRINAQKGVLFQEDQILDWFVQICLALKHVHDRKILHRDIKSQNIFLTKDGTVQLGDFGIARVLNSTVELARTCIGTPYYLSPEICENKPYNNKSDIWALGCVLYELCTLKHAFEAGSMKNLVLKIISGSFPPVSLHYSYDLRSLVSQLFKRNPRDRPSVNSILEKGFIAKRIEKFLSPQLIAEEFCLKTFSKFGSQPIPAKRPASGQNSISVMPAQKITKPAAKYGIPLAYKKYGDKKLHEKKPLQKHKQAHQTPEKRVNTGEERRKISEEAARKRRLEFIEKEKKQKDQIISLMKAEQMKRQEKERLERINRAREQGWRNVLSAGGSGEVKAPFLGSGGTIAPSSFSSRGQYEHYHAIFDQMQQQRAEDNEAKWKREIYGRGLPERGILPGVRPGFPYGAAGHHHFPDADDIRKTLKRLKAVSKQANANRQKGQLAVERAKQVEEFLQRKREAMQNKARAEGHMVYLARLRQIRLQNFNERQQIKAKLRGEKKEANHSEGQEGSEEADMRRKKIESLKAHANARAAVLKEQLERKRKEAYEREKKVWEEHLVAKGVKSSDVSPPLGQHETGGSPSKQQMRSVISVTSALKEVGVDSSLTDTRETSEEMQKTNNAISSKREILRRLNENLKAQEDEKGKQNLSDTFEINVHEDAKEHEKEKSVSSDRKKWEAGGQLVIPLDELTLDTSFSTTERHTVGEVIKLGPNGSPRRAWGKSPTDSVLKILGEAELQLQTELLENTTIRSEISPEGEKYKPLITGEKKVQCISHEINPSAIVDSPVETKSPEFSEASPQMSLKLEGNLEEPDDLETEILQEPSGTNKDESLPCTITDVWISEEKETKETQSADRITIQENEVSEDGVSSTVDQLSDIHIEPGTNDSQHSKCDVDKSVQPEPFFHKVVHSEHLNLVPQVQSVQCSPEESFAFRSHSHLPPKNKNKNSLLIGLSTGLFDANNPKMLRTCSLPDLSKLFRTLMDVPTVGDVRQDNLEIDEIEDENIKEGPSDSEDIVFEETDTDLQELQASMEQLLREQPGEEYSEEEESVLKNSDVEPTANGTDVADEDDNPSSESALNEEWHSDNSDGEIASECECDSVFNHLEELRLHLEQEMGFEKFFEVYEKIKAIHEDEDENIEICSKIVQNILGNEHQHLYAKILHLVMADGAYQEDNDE
Briefly: Inhibition of human recombinant NEK1 (1 to 505 residues) using RLGRDKYKTLRQIRQ as substrate incubated for 40 mins in presence of [gamma-33P]-ATP by radiometric scintillation counting assay. Put shortly: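 Eurofins IC50Profiler radiometric assay on recombinant human Nek1 (1−505), ATP at 10 μM or 90 μM (near Km). Nine concentrations at half-log steps from 10 μM to 1 nM, with vehicle controls. IC50 and 95% CI obtained by four-parameter nonlinear regression. Mean of two independent experiments.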

The target of test [2] is T2, Serine/threonine-protein kinase Nek1 (Homo sapiens) (UniProt Q96PY6).
T2 sequence (whole entry): T1 sequence (Q96PY6 whole entry)
The experiment in a line: Inhibition of human recombinant NEK1 (1 to 505 residues) assessed as residual activity at 1 uM using RLGRDKYKTLRQIRQ as substrate incubated for 40 mins in presence of [gamma-33P]-ATP by radiometric scintillation counting assay relative to control. Put shortly:
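Eurofins KinaseProfiler radiometric panel, compound at 1 μM, ATP at 10 μM or within 15 μM of apparent Km. For Nek1 (1−505): 8 mM MOPS pH 7.0, 0.2 mM EDTA, 250 μM peptide, 10 mM Mg acetate, [γ-33P]-ATP, 40 min at room temperature. Stopped with 0.5% phosphoric acid, filtermat spotting, scintillation counting. Mean of two independent experiments.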

Test [3] concerns the target T1, Serine/threonine-protein kinase Nek1. The experiment in a line: Inhibition of human recombinant NEK1 (1 to 505 residues) using ULight-p70 S6K peptide as substrate incubated for 30 mins by LANCE Ultra TR-FRET assay. Put shortly: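 Recombinant human Nek1 (1−505, 0.02 nM) in 50 mM HEPES pH 7.5, 1 mM EGTA, 10 mM MgCl2, 0.2 mM DTT, 0.01% Tween20, with 50 nM ULight-p70 S6K peptide and 60 μM ATP, 30 min at 22 °C. Stopped with EDTA plus Eu anti-phospho antibody, 1 h signal development. Ten half-log concentrations from 30 μM (10 μM for some) to 1 nM. Mean of two experiments.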

Each structure is given as a SMILES string. A value given as a limit tells only on which side of the number the result lay.

For the compound `O=S(=O)(NCCO)c1ccc(-c2ccnc3[nH]ccc23)cc1`, the IC50 in test [1] came out at 2 µM; in test [3], 3.2 µM. Also, the Activity in test [2] was 12%.

As for `O=S(=O)(N[C@@H](CO)Cc1ccc(O)cc1)c1ccc(-c2ccnc3[nH]ccc23)cc1`, the Activity in test [2] was found to be 25%. For the same compound, the IC50 in test [3] was determined as 1.6 µM.

In the case of `CC(=O)OCCNS(=O)(=O)c1ccc(-c2ccnc3[nH]ccc23)cc1`, the Activity in test [2] turned out to be 49%. Also, the half-inhibitory concentration (IC50) in test [3] was 8.8 µM.

In the case of `O=S(=O)(N[C@H](CO)Cc1c[nH]c2ccccc12)c1ccc(-c2ccnc3[nH]ccc23)cc1`, the Activity in test [2] turned out to be 19%. In test [3], the half-maximal inhibitory concentration (IC50) came to 0.99 µM.

For `O=S(=O)(NCCN1CCCCC1)c1ccc(-c2ccnc3[nH]ccc23)cc1`, the Activity in test [2] was determined as 37%. The 50% inhibitory concentration (IC50) in test [3] was determined as 6.6 µM.

Take `CCN(CC)CCNS(=O)(=O)c1ccc(-c2ccnc3[nH]ccc23)cc1`: in test [2], the Activity was determined as 68%. For the same compound, the IC50 in test [3] was 10 µM.

Regarding `O=S(=O)(N[C@H](CO)Cc1ccc(O)cc1)c1ccc(-c2ccnc3[nH]ccc23)cc1`, the Activity in test [2] was determined as 33%. For the same compound, the IC50 in test [3] was 2 µM.

As for `CN1CCN(S(=O)(=O)c2ccc(-c3ccnc4[nH]ccc34)cc2)CC1`, the Activity in test [2] was 45%. The 50% inhibitory concentration (IC50) in test [3] is more than 10 µM.

With `COCCNS(=O)(=O)c1ccc(-c2ccnc3[nH]ccc23)cc1`, the Activity in test [2] came to 44%. Besides, the 50% inhibitory concentration (IC50) in test [3] is more than 30 µM.

As to `CN(CCO)S(=O)(=O)c1ccc(-c2ccnc3[nH]ccc23)cc1`, the Activity in test [2] stood at 46%. Besides, the IC50 in test [3] turned out to be 2.7 µM.

As for `O=S(=O)(N[C@H](CO)Cc1ccccc1)c1ccc(-c2ccnc3[nH]ccc23)cc1`, the Activity in test [2] stood at 19%. Further, the 50% inhibitory concentration (IC50) in test [3] came out at 1.9 µM.

As to `CC(C)(C)OC(=O)NCCNS(=O)(=O)c1ccc(-c2ccnc3[nH]ccc23)cc1`, the Activity in test [2] was 49%.

For `O=S(=O)(N[C@@H](CO)Cc1ccccc1)c1ccc(-c2ccnc3[nH]ccc23)cc1`, the Activity in test [2] was found to be 16%. Besides, the IC50 in test [3] was 1.3 µM.

As for `O=C(NCCO)c1ccc(-c2ccnc3[nH]ccc23)cc1`, in test [2], the Activity turned out to be 89%. In addition, the IC50 in test [3] was 29 µM.

In the case of `O=S(=O)(NCCN1CCOCC1)c1ccc(-c2ccnc3[nH]ccc23)cc1`, the Activity in test [2] came to 51%. Moreover, the 50% inhibitory concentration (IC50) in test [3] was determined as 27 µM.

For the compound `CC(C)(O)CNS(=O)(=O)c1ccc(-c2ccnc3[nH]ccc23)cc1`, the Activity in test [2] was found to be 32%. Also, the 50% inhibitory concentration (IC50) in test [3] was found to be 5.8 µM.

For the compound `CN(C)CCNS(=O)(=O)c1ccc(-c2ccnc3[nH]ccc23)cc1`, the IC50 in test [1] amounted to 4.3 µM; in test [3] it was 7.1 µM. Besides, the Activity in test [2] came to 37%.

`O=C(O)[C@H](Cc1ccccc1)NS(=O)(=O)c1ccc(-c2ccnc3[nH]ccc23)cc1`: the Activity in test [2] turned out to be 94%.
